Consider six compounds from ChEMBL document CHEMBL2169852, “Naphthomycins L-N, ansamycin antibiotics from Streptomyces sp. CS” (J Nat Prod, 2012).

pIC50: −log10 of the molar value. ≈ marks a conversion by molar mass, not a printed value. Calls of active or inactive are those of the source. The calls are words filed in the database; no cut-off is given here.

In assay [1] the test system is MCF7. Kind of assay: Growth inhibition of human MCF7 cells at 40 uM by MTT assay. The assay is classed as functional, cell-based. A general note: Tetrazolium assays rely on reduction of a dye to a coloured formazan, in cell work by metabolically active cells.
Assay [2] deals with Pyricularia oryzae. Nature of the assay: Antifungal activity against Pyricularia oryzae at 800 ug/ml incubated for 48 hrs by microdilution method. Format: functional, organism-based. The procedure, abridged: (§1)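 Fungus pre-grown on PDA at 22 °C for 7–10 days. Modified standardized broth microdilution with compounds at 50–800 μg/mL (final) in fungal suspension, final DMSO ≤3%. DMSO-only and compound-free fungal wells served as controls. Incubated at 22 °C for 48 h. MIC is the lowest concentration with no visible growth. Run in triplicate.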
(Broth dilution looks for growth in wells or tubes with falling amounts of substance.)

Assay [3] concerns SMMC-7721. Nature of the assay: Growth inhibition of human SMMC7721 cells at 40 uM by MTT assay. The assay is classed as functional, cell-based.
Assay [4] deals with HL-60. Kind of assay: Growth inhibition of human HL60 cells at 40 uM by MTT assay. Format: functional, cell-based.
For assay [5], the system named is A549. Kind of assay: Growth inhibition of human A549 cells at 40 uM by MTT assay. Format: functional, cell-based.
In assay [6] the test system is SW480. Kind of assay: Growth inhibition of human SW480 cells at 40 uM by MTT assay. The assay is classed as functional, cell-based.
The test system of assay [7] is Fusarium oxysporum. Kind of assay: Antifungal activity against Fusarium oxysporum at 800 ug/ml incubated for 48 hrs by microdilution method. Format: functional, organism-based. In outline: (§2)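 Modified standardized broth microdilution. Phytopathogenic fungi pre-grown on PDA at 22 °C for 7–10 days. Test compounds added at 50–800 μg/mL to wells with fungal suspension, 0.2 mL final volume, DMSO ≤3% final. DMSO served as negative control and fungus without compound as positive control. Incubation 22 °C, 48 h. MIC taken as lowest concentration with no visible growth. Run in triplicate.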

The nature of assay [8]: Antifungal activity against Gaeumannomyces graminis at 800 ug/ml incubated for 48 hrs by microdilution method. The assay is classed as functional. In outline: as §2
In assay [9] the test system is Fusarium verticillioides. Kind of assay: Antifungal activity against Fusarium moniliforme at 800 ug/ml incubated for 48 hrs by microdilution method. Format: functional, organism-based. In outline: as §2
A short description of assay [10]: Antifungal activity against Verticillium cinnabarinum at 800 ug/ml incubated for 48 hrs by microdilution method. The assay is classed as functional. In outline:
as §2

For assay [11], the system named is MCF7. Kind of assay: Growth inhibition of human MCF7 cells by MTT assay. Format: functional, cell-based.
In assay [12] the test system is SMMC-7721. Kind of assay: Growth inhibition of human SMMC7721 cells by MTT assay. Format: functional, cell-based.
The subject of assay [13] is Pyricularia oryzae. Kind of assay: Antifungal activity against Pyricularia oryzae incubated for 48 hrs by microdilution method. The assay is classed as functional. The procedure, abridged:
as §1

The subject of assay [14] is Fusarium verticillioides. Nature of the assay: Antifungal activity against Fusarium moniliforme incubated for 48 hrs by microdilution method. The assay is classed as functional. The procedure, abridged: as §2
The subject of assay [15] is HL-60. Nature of the assay: Growth inhibition of human HL60 cells by MTT assay. The assay is classed as functional, cell-based.
Assay [16] concerns SW480. Nature of the assay: Growth inhibition of human SW480 cells by MTT assay. The assay is classed as functional, cell-based.
Assay [17] has as its system Fusarium oxysporum. Kind of assay: Antifungal activity against Fusarium oxysporum incubated for 48 hrs by microdilution method. The assay is classed as functional. The procedure, abridged:
as §2

In assay [18] the test system is A549. Nature of the assay: Growth inhibition of human A549 cells by MTT assay. Format: functional, cell-based.
Assay [19] can be described thus: Antifungal activity against Gaeumannomyces graminis incubated for 48 hrs by microdilution method. Format: functional. In outline: as §2
A short description of assay [20]: Antifungal activity against Verticillium cinnabarinum incubated for 48 hrs by microdilution method. The assay is classed as functional. In outline:
as §2

Regarding `C/C1=C/C=C\C=C\[C@H](C)[C@@H](O)CC(=O)/C(C)=C/C[C@H](O)/C=C/[C@H](C)[C@H](O)[C@@H](C)/C=C(\C)C(=O)c2c(O)c(C)cc3c2C(=O)C=C(NC1=O)C3=O`, the “growth inhibition (GI)” value in the assay with MCF7 [1], with SMMC-7721 [3], in the assay on HL-60 [4], in the assay with A549 [5] and with SW480 [6] was “inactive” throughout. Besides, the outcome (in the assay on Pyricularia oryzae [2]; in the assay with Fusarium oxysporum [7]; in assay [8]; in the assay on Fusarium verticillioides [9]; in assay [10]) was inactive.
For `C/C1=C/C=C\C=C\[C@H](C)[C@@H](O)CC(=O)/C(C)=C/C[C@H](O)/C=C/[C@H](C)[C@H](O)[C@@H](C)/C=C(\C)C(=O)c2c(O)c(C)cc3c2C(=O)C(SCC(=O)O)=C(NC1=O)C3=O`, the “growth inhibition (GI)” value in the assay with MCF7 [1], with SMMC-7721 [3], in the assay on HL-60 [4], in the assay with A549 [5] and in the assay with SW480 [6] was “inactive” throughout. Besides, the outcome (in the assay with Pyricularia oryzae [2]; with Fusarium oxysporum [7]; in [8]; in the assay with Fusarium verticillioides [9]; in assay [10]) was inactive.
As for `C/C1=C/C=C\C=C\[C@H](C)[C@@H](O)CC(=O)/C(C)=C/C[C@H](O)/C=C/[C@H](C)[C@H](O)[C@@H](C)/C=C(\C)C(=O)c2c(O)c(C)cc3c2C(=O)C(Cl)=C(NC1=O)C3=O` [NAPHTHOMYCIN A], the pIC50 was 4.93 in the assay on MCF7 [11]; 4.78 with SMMC-7721 [12]; 4.59 in the assay on HL-60 [15]; 4.93 in the assay on SW480 [16]; 4.80 in the assay on A549 [18]. Also, the MIC came out at 400 µg/mL (≈ 555 µM) in the assay with Pyricularia oryzae [13]; 100 µg/mL (≈ 139 µM) against Fusarium verticillioides [14]; 400 µg/mL (≈ 555 µM) against Fusarium oxysporum [17]; 400 µg/mL (≈ 555 µM) in [19]; 400 µg/mL (≈ 555 µM) in assay [20].
In the case of `C/C1=C/C=C\C=C\[C@H](C)[C@@H](O)CC(=O)/C(C)=C/C[C@H](O)/C=C/[C@H](C)[C@H](O)[C@@H](C)/C=C(\C)C(=O)c2c(O)c(C)cc3c2C(=O)C(NCCSC2=C4NC(=O)\C(C)=C/C=C\C=C\[C@H](C)[C@@H](O)CC(=O)/C(C)=C/C[C@H](O)/C=C/[C@H](C)[C@H](O)[C@@H](C)/C=C(\C)C(=O)c5c(O)c(C)cc(c5C2=O)C4=O)=C(NC1=O)C3=O`, the “growth inhibition (GI)” value in the assay on MCF7 [1], in the assay with SMMC-7721 [3], with HL-60 [4], with A549 [5] and in the assay with SW480 [6] was “inactive” each time. In addition, the result (with Pyricularia oryzae [2]; with Fusarium oxysporum [7]; in [8]; in the assay on Fusarium verticillioides [9]; in assay [10]) was inactive.
Consider `C/C1=C/C=C\C=C\[C@H](C)[C@@H](O)CC(=O)/C(C)=C/C[C@H](O)/C=C/[C@H](C)[C@H](O)[C@@H](C)/C=C(\C)C(=O)c2c(O)c(C)cc3c2C(=O)C(N)=C(NC1=O)C3=O` [NAPHTHOMYCIN L], for which the “growth inhibition (GI)” value in the assay on MCF7 [1], in the assay with SMMC-7721 [3], in the assay on HL-60 [4], in the assay on A549 [5] and with SW480 [6] was “inactive” throughout. In addition, the MIC in the assay with Pyricularia oryzae [13] came to 600 µg/mL (≈ 856 µM); in the assay on Fusarium verticillioides [14] it was 300 µg/mL (≈ 428 µM); against Fusarium oxysporum [17], 600 µg/mL (≈ 856 µM); in assay [19] it was 600 µg/mL (≈ 856 µM); in [20] it was 600 µg/mL (≈ 856 µM).
For `C/C1=C/C=C\C=C\[C@H](C)[C@@H](O)CC(=O)/C(C)=C/C[C@H](O)/C=C/[C@H](C)[C@H](O)[C@@H](C)/C=C(\C)C(=O)c2c(O)c(C)cc3c2C(=O)C(O)=C(NC1=O)C3=O`, the “growth inhibition (GI)” value with MCF7 [1], in the assay with SMMC-7721 [3], in the assay with HL-60 [4], in the assay on A549 [5] and with SW480 [6] was “inactive” in each case. Further, the result (in the assay on Pyricularia oryzae [2]; in the assay on Fusarium oxysporum [7]; in assay [8]; with Fusarium verticillioides [9]; in [10]) was inactive.

A word on the pIC50: it is the IC50 on a negative log10 scale, so that one unit is a factor of ten. Lower therefore signals a large IC50. One may read the MIC as the least concentration at which growth counts as inhibited. A higher MIC goes with a less susceptible organism.
